Test results as given in PMC4156448 (Memórias do Instituto Oswaldo Cruz, 2014).

What was measured:
[1] = tested on: human hepatocellular liver carcinoma cell line (HepG2); assay: Cytotoxicity MTT assay, HepG2 cells; format: cell-based; conditions: 24 h, unit only from tested concentrations
[2] = tested on: Plasmodium falciparum W2 clone (chloroquine-resistant); assay: In vitro activity against P. falciparum blood-stage parasites, anti-HRPII test; format: cell-based; conditions: classified by IC50
[3] = tested on: normal monkey kidney cells (BGM); assay: Cytotoxicity MTT assay, BGM cells; format: cell-based; conditions: for BGM MLD50: BGM cells, 24 h, MTT, unit only from tested concentrations
[4] = tested on: Plasmodium berghei (NK65); assay: Antimalarial suppressive test against Plasmodium berghei in mice; format: in vivo; conditions: P. berghei; for Inhibition of parasitaemia at days after parasite inoculation (%) Fifth: day 5; for Inhibition of parasitaemia at days after parasite inoculation (%) Ninth: day 9
Outline: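 Oral 4-day-type suppressive test, run once. P. berghei NK65 (chloroquine-sensitive) blood stages kept at -70 °C and passaged weekly in outbred Swiss mice. Adult female mice (20 ± 2 g) received 1 × 10^5 infected erythrocytes and were randomised into groups of three 24 h later. […] Parasitaemia was read on Giemsa-stained tail-blood smears on days 5 and 9, as inhibition versus untreated mice (100%).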

[5] = oral 100 mg/kg for three consecutive days
[6] = chloroquine 20 mg/kg, listed as chloroquine

Structure (SMILES)	HepG2 MLD50 [1]	in vitro activity class against P. falciparum [2]	BGM MLD50 [3]	further results
CC(C)/C=C/C1=C(O)C(=O)c2ccccc2C1=O [Compound 12, Iso-lapachol]	≥ 4,127.6 µM	partially active (those with IC50 values between 5-30 µM were considered partially active)	1,388.9 ± 592.5 µM	difference in cytotoxicity between HepG2 and BGM cells ([3]; HepG2 versus BGM): near two-fold increase
CC1=C(O)C(=O)c2ccccc2C1=O [Compound 13, 2-hydroxy-3-methyl-1,4-naphthoquinone]	5,308.2 ± 8.3 µM		≥ 5,314.1 µM	
CC(C)=CCC1=C(O)C(=O)c2ccccc2C1=O [Compound 10, Lapachol]	1,491.7 ± 321.4 µM		1,785.1 ± 888.3 µM	
CC(C)=CC1=C(O)C(=O)c2ccccc2C1=O [Compound 11, Nor-lapachol]	1,698.6 ± 94.8 µM	partially active (those with IC50 values between 5-30 µM were considered partially active)	1,608.8 ± 221.8 µM	in vivo activity class ([4]; oral 100 mg/kg): inactive; Inhibition of parasitaemia at days after parasite inoculation (%) Fifth [4, 5]: 21%; Inhibition of parasitaemia at days after parasite inoculation (%) Ninth [4, 5]: 21%
CCN(CC)CCCC(C)Nc1ccnc2cc(Cl)ccc12 (stereo not shown) [Chloroquine]				Activity ([4]; chloroquine 20 mg/kg): Cure; Inhibition of parasitaemia at days after parasite inoculation (%) Fifth ([4]; chloroquine 20 mg/kg): 100%; Inhibition of parasitaemia at days after parasite inoculation (%) Ninth ([4]; chloroquine 20 mg/kg): 100%; Activity [4, 6]: clearing parasitaemia; survival of mice [4, 6]: maintaining survival of the mice
